Screening data from PubChem BioAssay.
This is a sample that favours compounds with a hit; in the whole collection about 3.5% have one here.
RGS4 block = human RGS4 inhibition; P49798; HEK293 M3R/RGS4 inducible, Fluo-4 calcium flux; hits give high values; triggered by carbachol at its EC20; B-score at 10 µM; 0.45% of 310,000 active; AID 463165;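 active means B-score, a plate-corrected calcium signal, over three deviations above library mean, with baseline fluorescence within five deviations of library mean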;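 further: RGS4 expression induced by doxycycline in cells with stable M3 receptor; B-score is computed from the integrated fluorescence ratio over baseline after carbachol; higher B-score means a larger calcium signal and so more RGS4 inhibition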
Target sequence (P49798 whole entry, looked up): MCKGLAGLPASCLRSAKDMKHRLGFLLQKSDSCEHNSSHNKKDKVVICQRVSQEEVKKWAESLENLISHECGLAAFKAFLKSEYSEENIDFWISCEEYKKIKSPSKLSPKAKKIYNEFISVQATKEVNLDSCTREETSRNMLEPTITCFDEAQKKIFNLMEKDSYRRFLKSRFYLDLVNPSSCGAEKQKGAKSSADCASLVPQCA
RGS4 act = potentiators or activators of RGS4 | B-score at 10 µM | HEK293 M3R/inducible RGS4, carbachol calcium flux Fluo4; hits give low values | 0.92% of 310,000 active;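 active means B-score of the integrated calcium signal more than 4 SD below the library mean, with starting fluorescence not abnormally high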;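 further: negative B-score means reduced calcium response which marks RGS4 activation or potentiation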
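test system = HEK293 cells with stable M3R and inducible RGS4 | schedule = recording 10 s baseline at 1 Hz, 100 s post-agonist | technique = Fluo4-AM (2 µM) calcium-flux fluorescence, kinetic read | measure = Agonist-evoked peak-minus-minimum fluorescence over baseline, integrated ratio, B score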
MrgX1 antag = blocks BAM8-22 activation of human MrgX1 receptor. MRGX1-HEK293 calcium flux, Fluo-4, BAM8-22 antagonism; hits give low values. 1.3% of 310,000 active. AID 588676. B-score at 10 µM;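 active means calcium-response B-score plate-corrected more than 3 library SD below zero, starting fluorescence within 5 deviations, no agonist response on first addition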;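 further: peak minus trough fluorescence over baseline after final BAM8-22 challenge near maximal dose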
Target sequence (Q96LB2 whole entry, looked up): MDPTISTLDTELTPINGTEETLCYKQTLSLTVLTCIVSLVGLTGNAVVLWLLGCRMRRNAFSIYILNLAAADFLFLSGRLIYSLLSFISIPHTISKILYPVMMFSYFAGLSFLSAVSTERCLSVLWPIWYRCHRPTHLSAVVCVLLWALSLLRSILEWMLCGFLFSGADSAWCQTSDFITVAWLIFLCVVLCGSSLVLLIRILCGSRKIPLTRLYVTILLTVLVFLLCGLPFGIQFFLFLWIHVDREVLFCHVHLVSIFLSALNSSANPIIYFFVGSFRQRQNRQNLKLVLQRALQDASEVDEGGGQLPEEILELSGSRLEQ
MrgX1 allo act = human MrgX1 positive allosteric modulation, primary screen; B-score at 10 µM; Q96LB2; MrgX1-HEK293, Fluo-4 calcium flux, FDSS; hits give high values; 0.63% of 310,000 active;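 active means plate-corrected calcium response at least 3 library SD above typical, normal starting fluorescence, not activating the receptor alone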;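 further: compound read alongside a low EC10 to EC30 dose of BAM8-22 agonist; peak minus trough fluorescence over baseline measured at the second addition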
MrgX1 ag = agonists of human MrgX1 receptor | 0.44% of 310,000 active | MrgX1-HEK293 cells, Fluo-4 calcium fluorescence, agonist mode; hits give high values | B-score at 10 µM;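 active means calcium response B-score plate-corrected fluorescence ratio at least 3 library SD, with starting fluorescence B-score inside 5 SD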
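Assay system: stable human MrgX1 HEK293 cell line. Quantity: 15,000 cells per well. Schedule: cells plated overnight, dye loaded 0.5 h 37 °C, 0.5 h room temperature. Detection: Fluo-4 NW calcium-flux fluorescence, kinetic read. Read-out basis: peak-minus-minimum fluorescence over baseline, converted to B scores. Control set: positive and negative control wells on each plate.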
* marks the source's active call; other numbers are inactive results; i = inactive; . = no result given; ! = not confirmed by another sample.

SMILES	RGS4 block	RGS4 act	MrgX1 antag	MrgX1 allo act	MrgX1 ag
CCCOc1cccc(-c2cc(C(=O)N/N=C/c3ccccn3)c3ccccc3n2)c1	i	-9.1*	i	i	i
CC(C)[C@H]1C=C(C(=O)O)O[C@@H](OCCCCO)C1	i	i	i	i	i
COc1ccc(OCCn2cc(/C=N/NC(=O)c3ccncc3)c3ccccc32)cc1	i	i	i	7.2*	i
CCCOc1ccc(C2=CSC3=NCCN23)cc1[N+](=O)[O-]	i	i	i	i	i
COc1ccc(CN(CC(=O)NCc2ccccc2)C(=O)CCC(=O)Nc2nccs2)cc1	i	i	i	12*	i
O=c1ccnc(Nc2ccc([N+](=O)[O-])cc2)[nH]1	i	i	i	i	i
O/C(=C\c1nc2ccccc2nc1/C=C(\O)c1ccccc1)c1ccccc1	i	i	i	14*	i
Cc1cc(/C=N\NC(=O)CC(=O)NC2CCCCC2)c(C)n1-c1cccc(Cl)c1Cl	i	i	-6.3*	i	i
O=C1N/C(=N\S(=O)(=O)Cc2ccccc2)S/C1=C/c1cccc([N+](=O)[O-])c1	i	i	i	i	i
Nc1ncc(-c2ccccc2)c(-c2ccc(O)cc2O)n1	i	i	i	i	i
CC(=O)Oc1ccc(C(=O)Nc2ccc(C3(C#N)CCCC3)cc2)cc1	i	i	i	i	i
CCOC(=O)SC1=N/C(=C\c2ccc(N(C)C)cc2)C(=O)S1	i	i	i	7.8*	i
O=C(CSc1nnc(NC(=O)c2ccccc2Cl)s1)Nc1ccc2c(c1)oc1ccccc12	i	i	-4.6*	i	i
COc1ccc(Cl)cc1-n1c(C)cc(C=O)c1C	i	i	i	7.8*	i
O=C(/C=C/c1ccco1)Nc1ccc2c(c1)OCO2	i	i	i	i	i
CN1C(=O)C(N=Nc2ccccc2C(=O)O)N(C)C1=S (stereo not given)	i	i	i	i	48*
N#CC1=C(N)SC(N)=C(C#N)C1c1cccc(Oc2ccccc2)c1	i	i	-6.5*	i	i
FCCCOc1ccc(/C=N/OCc2ccc(Cl)cc2Cl)cc1	i	i	-5.5*	i	i
C#CCOC(=O)Nc1cccn(Cc2c(Cl)cccc2Cl)c1=O	i	i	i	i	i
CC1=[N+](C)N(c2ccccc2)C(=O)C1N=Cc1c(Cl)cccc1Cl (stereo not given)	i	i	i	i	31*
COc1cccc(/C=N/NC(=O)N/N=C/c2cccc(OC)c2O)c1O	i	-7.9*	i	i	i
COc1ccccc1-n1c(-c2ccccc2)c[n+]2c1CCc1ccccc1-2	i	-7.9*!	i	i	i
CCOC(=O)Cn1nc(C)n(-c2c(C)cccc2C)c1=O	i	i	i	i	i
COc1ccc(OC)c(-n2c(-c3cccc(C)c3)n[nH]c2=S)c1	i	i	i	i	i
O=C(NCc1ccco1)/C(=C/c1ccc(Br)cc1)NC(=O)c1ccco1	i	i	i	i	i
SMILES	RGS4 block	RGS4 act	MrgX1 antag	MrgX1 allo act	MrgX1 ag
CC(NC(=O)COc1cccnc1[N+](=O)[O-])c1ccc(Cl)cc1 (stereo not given)	i	-8.1*	i	i	i
CCn1c2ccccc2c2cc(CN3CCN(S(=O)(=O)CC)CC3)ccc21	i	i	i	i	i
CCOC(=O)c1nc(S(C)(=O)=O)ncc1N1CCOCC1	i	i	i	i	i
O=C(NCCN1CCOCC1)c1ccc2c(c1)N(Cc1ccc(Cl)cc1)C(=O)CS2	i	-7.3*	i	i	i
O=C(Nc1ccc(C(=O)O)cc1)/C(=C\c1cccc([N+](=O)[O-])c1)NC(=O)c1ccc(Br)o1	i	i	i	i	i
CC1(C)CC(=O)c2sc(NS(=O)(=O)c3ccc([N+](=O)[O-])cc3)nc2C1	i	i	i	8*	i
COc1cc(/C=N\Nc2nc3ccccc3o2)cc(OC)c1OC	i	i	-6.6*	i	i
COc1ccccc1C(=O)NNC(=S)NC(=O)c1sc2ccccc2c1Cl	i	-8.7*	i	i	36*
Cc1cc(/C=C2\SC(=S)NC2=O)c(C)[nH]1	i	i	i	i	38*
COCC1CCN(C(=O)c2cc(COc3cc(C)c(Cl)c(C)c3)on2)C1 (stereo not given)	i	i	i	i	i
Cc1ccc(-c2nc(S(=O)(=O)c3ccc(C)cc3)c(SCC(N)=O)o2)cc1	i	i	i	i	i
CCn1c(=O)c(C(=O)NNC(=O)c2ccccc2F)c(O)c2ccccc21	i	-8.7*	i	i	114*
CCCCCc1ccc(OCCOCCn2c[n+](C)c3ccccc32)c(CCCCC)c1	i	-7.6*	.	.	.
O=C(CCC(=O)c1cccs1)NCCc1ccc(F)cc1	i	i	i	i	i
CCc1ccc(N2C(=O)CC(Cn3nc(C)cc3C)C2=O)cc1 (stereo not given)	i	i	i	i	i
COc1cc(/C=N/NC(=O)c2ccccn2)ccc1OC(=O)c1ccccc1Br	i	-8.1*	i	i	i
CCCCC(=O)Nc1ccc2c(c1)nc(CCNC(=O)c1ccco1)n2C	i	i	i	i	i
CC(C)C(O)(C#CCN1CCCCC1)c1ccccc1 (stereo not given)	i	-7.2*	i	i	i
Cc1cc(/C=C(\C#N)c2nc3ccccc3[nH]2)c(C)n1C	i	i	i	i	i
Cc1[nH]c2ccccc2c1/C=N/Nc1ccc([N+](=O)[O-])cc1	i	i	-4.9*	i	i
O=C(c1ccccc1[N+](=O)[O-])N1CC2C3C=CC(C3)C2C1 (stereo not given)	i	-7.1*	i	i	i
Cc1cc(C)cc(N(CCC#N)C(=O)COC(=O)c2ccccc2SCC(=O)N2CCCC2)c1	i	-7.1*	i	i	i
COc1cccc(C2c3c(-c4ccccc4O)n[nH]c3C(=O)N2Cc2ccco2)c1 (stereo not given)	i	i	i	i	i
COc1cc(/C=C/C(=O)NCCc2ccc(S(N)(=O)=O)cc2)ccc1OCC#N	i	i	i	12*	i
COc1ccc(C(=O)Nc2cc(OC)c(Cl)cc2Cl)cc1	i	i	i	i	i
